Active and inactive are the calls of the source. The calls are words filed in the database; no cut-off is given here.
Experiments:
[1] = biological target: Cyclin-dependent kinase-like 2 (Homo sapiens) (UniProt Q92772); assay: Inhibition of CDKL2 assessed as residual activity at 10 uM relative to control
[2] = biological target: Ephrin type-A receptor 5 (Homo sapiens) (UniProt P54756); assay: Inhibition of EPHA5 assessed as residual activity at 10 uM relative to control
Procedure, shortened: (§1)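 Competition kinase-binding assay (KINOMEscan) across a non-redundant panel of 329 kinases beyond the radiometric panel; residual binding expressed relative to control.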

[3] = biological target: Mitogen-activated protein kinase 13 (Homo sapiens) (UniProt O15264); assay: Inhibition of p38-delta assessed as residual activity at 10 uM relative to control
[4] = tested on: Epidermal growth factor receptor (Homo sapiens), P00533 [T790M]; assay: Inhibition of EGFR T790M mutant assessed as residual activity at 10 uM relative to control; assay type: protein assay; procedure, shortened: as §1
[5] = biological target: Serine/threonine-protein kinase OSR1 (Homo sapiens) (UniProt O95747); assay: Inhibition of OSR1 assessed as residual activity at 10 uM relative to control
[6] = tested on: Mast/stem cell growth factor receptor Kit (Homo sapiens), P10721 [V559D]; assay: Inhibition of KIT V559D mutant assessed as residual activity at 10 uM relative to control
[7] = tested on: Plasma; assay: AUClast in Swiss albino mouse plasma at 1 mg/kg, iv; assay type: ADME, organism-based; parameters: time 0 - last, dose 1 mg/kg, route intravenous; conditions: in vivo
Procedure, shortened: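 Male Swiss Albino mice, single dose given intravenously (1 mg/kg) or orally (10 mg/kg). Drug measured in plasma and brain, with AUClast taken for each. The brain/plasma ratio is based on AUClast, and oral bioavailability is derived from the IV and PO plasma data.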

[8] = biological target: Leucine-rich repeat serine/threonine-protein kinase 2 (Homo sapiens) (UniProt Q5S007); conditions: 0.01 to 1 uM
[9] = biological target: Misshapen-like kinase 1 (Homo sapiens) (UniProt Q8N4C8); assay: Inhibition of MINK1 assessed as residual activity at 10 uM
[10] = biological target: Serine/threonine-protein kinase 17B (Homo sapiens) (UniProt O94768); assay: Inhibition of DRAK2 assessed as residual activity at 10 uM relative to control
Procedure, shortened: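 Radioactivity-based enzymatic assay of kinase activity, run as part of a 131-kinase profiling panel at the National Centre for Protein Kinase Profiling, Dundee.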

[11] = biological target: Mitogen-activated protein kinase 9 (Homo sapiens) (UniProt P45984); assay: Inhibition of JNK2 assessed as residual activity at 1 uM
Procedure, shortened: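 Radioactivity-based enzymatic activity assay of the named kinase, run as part of a 131-kinase specificity panel at the National Centre for Protein Kinase Profiling (Dundee). Residual activity was read at the stated single inhibitor concentration.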

[12] = biological target: Mitogen-activated protein kinase kinase kinase 4 (Homo sapiens) (UniProt Q9Y6R4); assay: Inhibition of MAP3K4 assessed as residual activity at 10 uM relative to control
[13] = biological target: T1, NUAK family SNF1-like kinase 1 (Homo sapiens) (UniProt O60285); assay: Inhibition of NUAK1 assessed as residual activity at 1 uM
T1 sequence (whole entry): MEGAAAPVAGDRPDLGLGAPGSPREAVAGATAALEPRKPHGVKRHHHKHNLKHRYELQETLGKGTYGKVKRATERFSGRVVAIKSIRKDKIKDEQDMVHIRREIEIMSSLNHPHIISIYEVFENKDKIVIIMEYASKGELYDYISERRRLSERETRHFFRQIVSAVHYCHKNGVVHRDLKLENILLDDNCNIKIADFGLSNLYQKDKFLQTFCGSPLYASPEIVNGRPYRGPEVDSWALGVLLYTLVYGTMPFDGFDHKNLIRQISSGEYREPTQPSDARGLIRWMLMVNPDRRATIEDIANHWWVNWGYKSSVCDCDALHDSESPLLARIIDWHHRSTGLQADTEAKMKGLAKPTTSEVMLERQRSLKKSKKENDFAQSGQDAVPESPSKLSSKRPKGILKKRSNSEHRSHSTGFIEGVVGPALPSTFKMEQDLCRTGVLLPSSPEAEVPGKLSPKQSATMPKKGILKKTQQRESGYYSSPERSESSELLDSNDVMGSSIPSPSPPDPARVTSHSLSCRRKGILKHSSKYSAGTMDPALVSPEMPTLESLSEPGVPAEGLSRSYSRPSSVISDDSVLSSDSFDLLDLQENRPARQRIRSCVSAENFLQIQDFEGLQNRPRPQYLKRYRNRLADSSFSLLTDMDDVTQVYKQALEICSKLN

[14] = biological target: Cyclin-dependent kinase 18 (Homo sapiens) (UniProt Q07002); assay: Inhibition of PCTK3 assessed as residual activity at 10 uM relative to control
[15] = tested on: Leucine-rich repeat serine/threonine-protein kinase 2 (Homo sapiens), Q5S007 [A2016T]; conditions: HEK293, 1 to 3 uM
[16] = biological target: Mitogen-activated protein kinase 11 (Homo sapiens) (UniProt Q15759); assay: Inhibition of p38-beta assessed as residual activity at 10 uM relative to control
[17] = biological target: RAC-gamma serine/threonine-protein kinase (Homo sapiens) (UniProt Q9Y243); assay: Inhibition of AKT3 assessed as residual activity at 10 uM relative to control
[18] = biological target: Mast/stem cell growth factor receptor Kit (Homo sapiens) (UniProt P10721); assay: Inhibition of KIT assessed as residual activity at 10 uM relative to control
[19] = biological target: MAP kinase-activated protein kinase 2 (Homo sapiens) (UniProt P49137); assay: Inhibition of MAPKAPK2 assessed as residual activity at 10 uM relative to control
[20] = tested on: Receptor-type tyrosine-protein kinase FLT3 (Homo sapiens), P36888 [N841I]; assay: Inhibition of FLT3 N841I mutant assessed as residual activity at 10 uM relative to control
[21] = biological target: STE20/SPS1-related proline-alanine-rich protein kinase (Homo sapiens) (UniProt Q9UEW8); assay: Inhibition of STK39 assessed as residual activity at 10 uM relative to control
[22] = tested on: Receptor-type tyrosine-protein kinase FLT3 (Homo sapiens), P36888 [D835H]; assay: Inhibition of FLT3 D835H mutant assessed as residual activity at 10 uM relative to control
[23] = biological target: Rho-associated protein kinase 1 (Homo sapiens) (UniProt Q13464); assay: Inhibition of ROCK1 assessed as residual activity at 10 uM relative to control
[24] = biological target: Cyclin-dependent kinase 2 (Homo sapiens) (UniProt P24941); assay: Inhibition of CDK2 assessed as residual activity at 10 uM relative to control
[25] = biological target: Dual specificity tyrosine-phosphorylation-regulated kinase 3 (Homo sapiens) (UniProt O43781); assay: Inhibition of DYRK3 assessed as residual activity at 1 uM
Procedure, shortened: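 Standard radioactivity-based enzymatic kinase assays on a 131-kinase panel run by the Dundee profiling service; residual kinase activity recorded.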

[26] = biological target: TRAF2 and NCK-interacting protein kinase (Homo sapiens) (UniProt Q9UKE5); assay: Inhibition of TNIK assessed as residual activity at 10 uM relative to control
[27] = Inhibition of PHK assessed as residual activity at 10 uM

Cyclin-dependent kinase 18 (Homo sapiens), sequence (Q07002 whole entry): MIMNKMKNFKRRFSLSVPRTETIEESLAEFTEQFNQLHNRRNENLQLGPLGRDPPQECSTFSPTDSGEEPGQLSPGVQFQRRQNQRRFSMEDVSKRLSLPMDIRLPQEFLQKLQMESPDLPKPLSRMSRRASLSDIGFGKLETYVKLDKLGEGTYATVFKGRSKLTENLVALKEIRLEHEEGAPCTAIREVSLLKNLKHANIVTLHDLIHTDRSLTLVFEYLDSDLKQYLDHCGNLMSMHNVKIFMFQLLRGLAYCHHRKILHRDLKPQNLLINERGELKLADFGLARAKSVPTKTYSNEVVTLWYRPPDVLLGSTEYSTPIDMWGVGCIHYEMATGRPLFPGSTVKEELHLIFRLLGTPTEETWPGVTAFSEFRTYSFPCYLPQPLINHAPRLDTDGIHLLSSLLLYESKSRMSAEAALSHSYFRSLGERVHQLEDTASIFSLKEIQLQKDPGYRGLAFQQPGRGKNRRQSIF
Mast/stem cell growth factor receptor Kit (Homo sapiens), sequence (P10721 whole entry): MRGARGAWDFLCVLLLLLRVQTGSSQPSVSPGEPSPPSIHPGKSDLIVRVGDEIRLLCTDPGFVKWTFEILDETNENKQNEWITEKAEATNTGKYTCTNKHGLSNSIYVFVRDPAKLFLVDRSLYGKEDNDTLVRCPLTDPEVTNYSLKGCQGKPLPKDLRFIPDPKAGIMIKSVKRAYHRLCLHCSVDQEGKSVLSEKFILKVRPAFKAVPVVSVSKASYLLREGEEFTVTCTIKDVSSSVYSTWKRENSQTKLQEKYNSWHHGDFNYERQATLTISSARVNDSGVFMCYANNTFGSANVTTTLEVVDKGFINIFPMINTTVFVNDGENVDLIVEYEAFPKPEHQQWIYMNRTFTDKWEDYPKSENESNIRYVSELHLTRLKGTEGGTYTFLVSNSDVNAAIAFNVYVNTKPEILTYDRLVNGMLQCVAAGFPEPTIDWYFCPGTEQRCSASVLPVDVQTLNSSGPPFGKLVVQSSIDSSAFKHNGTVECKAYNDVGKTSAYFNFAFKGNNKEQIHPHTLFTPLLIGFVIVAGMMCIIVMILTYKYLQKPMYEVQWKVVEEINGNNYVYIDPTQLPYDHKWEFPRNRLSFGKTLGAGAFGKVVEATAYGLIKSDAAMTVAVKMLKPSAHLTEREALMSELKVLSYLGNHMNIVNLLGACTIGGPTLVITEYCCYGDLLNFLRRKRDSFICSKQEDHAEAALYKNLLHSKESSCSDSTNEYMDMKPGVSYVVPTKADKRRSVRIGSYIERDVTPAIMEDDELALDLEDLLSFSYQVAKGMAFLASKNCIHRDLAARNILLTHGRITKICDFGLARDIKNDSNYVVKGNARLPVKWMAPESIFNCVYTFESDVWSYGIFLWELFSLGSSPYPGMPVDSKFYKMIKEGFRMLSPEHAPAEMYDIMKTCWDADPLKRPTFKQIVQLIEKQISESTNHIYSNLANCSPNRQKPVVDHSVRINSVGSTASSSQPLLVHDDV
MAP kinase-activated protein kinase 2 (Homo sapiens), sequence (P49137 whole entry, looked up): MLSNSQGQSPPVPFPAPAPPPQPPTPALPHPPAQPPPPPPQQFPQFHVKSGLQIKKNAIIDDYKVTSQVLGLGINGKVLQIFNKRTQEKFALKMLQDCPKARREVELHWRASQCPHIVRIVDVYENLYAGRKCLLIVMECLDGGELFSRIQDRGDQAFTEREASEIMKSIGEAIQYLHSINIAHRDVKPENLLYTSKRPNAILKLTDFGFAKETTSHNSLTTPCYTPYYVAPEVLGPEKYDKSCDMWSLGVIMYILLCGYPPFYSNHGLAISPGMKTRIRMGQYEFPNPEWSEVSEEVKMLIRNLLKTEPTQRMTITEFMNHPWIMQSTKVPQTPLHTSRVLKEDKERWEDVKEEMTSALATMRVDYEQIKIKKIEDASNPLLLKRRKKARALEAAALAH
TRAF2 and NCK-interacting protein kinase (Homo sapiens), sequence (Q9UKE5 whole entry, looked up): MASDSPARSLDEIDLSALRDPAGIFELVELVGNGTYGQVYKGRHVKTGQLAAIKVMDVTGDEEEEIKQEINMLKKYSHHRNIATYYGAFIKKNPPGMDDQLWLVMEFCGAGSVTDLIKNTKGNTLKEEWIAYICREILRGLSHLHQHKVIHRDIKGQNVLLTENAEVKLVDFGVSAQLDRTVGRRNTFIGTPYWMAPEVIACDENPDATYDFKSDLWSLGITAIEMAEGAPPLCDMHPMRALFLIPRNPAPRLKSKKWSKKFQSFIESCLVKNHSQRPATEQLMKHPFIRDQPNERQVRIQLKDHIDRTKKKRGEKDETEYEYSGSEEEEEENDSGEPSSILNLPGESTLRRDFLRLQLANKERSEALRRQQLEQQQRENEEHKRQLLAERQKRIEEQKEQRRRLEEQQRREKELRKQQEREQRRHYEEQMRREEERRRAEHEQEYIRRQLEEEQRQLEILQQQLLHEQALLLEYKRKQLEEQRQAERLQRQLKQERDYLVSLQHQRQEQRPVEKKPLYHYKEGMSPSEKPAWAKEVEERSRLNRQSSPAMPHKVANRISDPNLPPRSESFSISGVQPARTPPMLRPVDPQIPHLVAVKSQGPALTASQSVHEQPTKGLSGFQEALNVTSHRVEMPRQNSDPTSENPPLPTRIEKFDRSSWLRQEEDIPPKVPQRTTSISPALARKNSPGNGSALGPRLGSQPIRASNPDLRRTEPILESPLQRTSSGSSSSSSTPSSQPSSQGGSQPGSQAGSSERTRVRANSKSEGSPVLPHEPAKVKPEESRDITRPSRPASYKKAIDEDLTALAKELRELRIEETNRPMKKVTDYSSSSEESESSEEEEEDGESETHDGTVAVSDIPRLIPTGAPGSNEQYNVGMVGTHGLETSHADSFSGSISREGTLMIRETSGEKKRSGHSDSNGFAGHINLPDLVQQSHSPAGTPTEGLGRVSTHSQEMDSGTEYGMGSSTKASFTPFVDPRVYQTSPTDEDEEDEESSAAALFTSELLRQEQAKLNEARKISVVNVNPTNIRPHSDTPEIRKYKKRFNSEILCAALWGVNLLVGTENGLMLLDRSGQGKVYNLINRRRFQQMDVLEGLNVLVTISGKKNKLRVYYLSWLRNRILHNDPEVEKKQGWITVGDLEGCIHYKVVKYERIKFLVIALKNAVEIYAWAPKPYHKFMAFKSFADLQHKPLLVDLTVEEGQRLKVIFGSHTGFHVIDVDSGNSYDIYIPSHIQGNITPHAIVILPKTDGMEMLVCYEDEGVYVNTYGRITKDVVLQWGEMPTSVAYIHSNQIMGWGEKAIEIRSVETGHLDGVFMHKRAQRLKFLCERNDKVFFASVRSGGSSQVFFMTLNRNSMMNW
RAC-gamma serine/threonine-protein kinase (Homo sapiens), sequence (Q9Y243 whole entry): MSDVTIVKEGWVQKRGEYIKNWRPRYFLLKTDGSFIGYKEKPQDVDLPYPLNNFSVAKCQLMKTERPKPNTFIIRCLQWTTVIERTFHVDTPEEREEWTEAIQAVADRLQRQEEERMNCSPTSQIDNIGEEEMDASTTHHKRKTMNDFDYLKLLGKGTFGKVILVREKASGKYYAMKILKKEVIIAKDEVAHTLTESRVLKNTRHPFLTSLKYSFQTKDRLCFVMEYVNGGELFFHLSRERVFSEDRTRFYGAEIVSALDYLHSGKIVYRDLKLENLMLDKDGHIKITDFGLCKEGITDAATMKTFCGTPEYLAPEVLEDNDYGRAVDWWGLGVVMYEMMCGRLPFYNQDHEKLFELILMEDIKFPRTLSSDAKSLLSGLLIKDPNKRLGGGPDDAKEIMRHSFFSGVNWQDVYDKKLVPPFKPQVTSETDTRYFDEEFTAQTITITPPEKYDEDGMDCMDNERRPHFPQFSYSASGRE
Mitogen-activated protein kinase 11 (Homo sapiens), sequence (Q15759 whole entry): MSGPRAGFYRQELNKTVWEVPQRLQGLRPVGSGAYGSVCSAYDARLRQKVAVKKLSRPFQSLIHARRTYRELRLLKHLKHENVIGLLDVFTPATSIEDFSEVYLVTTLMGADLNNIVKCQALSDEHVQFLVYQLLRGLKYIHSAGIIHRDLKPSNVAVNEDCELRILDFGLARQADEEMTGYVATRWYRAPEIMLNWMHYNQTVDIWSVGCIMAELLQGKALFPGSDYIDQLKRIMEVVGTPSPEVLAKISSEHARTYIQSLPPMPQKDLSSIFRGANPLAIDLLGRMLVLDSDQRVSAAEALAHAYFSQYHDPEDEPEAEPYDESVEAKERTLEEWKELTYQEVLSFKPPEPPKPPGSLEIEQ
Dual specificity tyrosine-phosphorylation-regulated kinase 3 (Homo sapiens), sequence (O43781 whole entry): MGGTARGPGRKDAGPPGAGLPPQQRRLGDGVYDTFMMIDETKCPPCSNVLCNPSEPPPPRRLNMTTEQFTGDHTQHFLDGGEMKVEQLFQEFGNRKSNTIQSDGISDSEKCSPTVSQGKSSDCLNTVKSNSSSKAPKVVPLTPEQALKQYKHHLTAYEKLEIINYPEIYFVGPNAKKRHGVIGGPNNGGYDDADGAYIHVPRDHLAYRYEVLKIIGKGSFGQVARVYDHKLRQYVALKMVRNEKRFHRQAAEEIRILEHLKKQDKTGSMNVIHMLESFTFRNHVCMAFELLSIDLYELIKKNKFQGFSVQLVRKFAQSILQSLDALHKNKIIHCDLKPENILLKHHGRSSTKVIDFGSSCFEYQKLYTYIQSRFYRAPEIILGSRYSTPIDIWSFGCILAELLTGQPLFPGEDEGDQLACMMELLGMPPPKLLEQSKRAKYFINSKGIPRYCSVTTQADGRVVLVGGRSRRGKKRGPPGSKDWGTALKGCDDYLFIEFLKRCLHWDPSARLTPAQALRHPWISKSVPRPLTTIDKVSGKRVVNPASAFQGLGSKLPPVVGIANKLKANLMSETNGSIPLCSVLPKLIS
Mast/stem cell growth factor receptor Kit (Homo sapiens), P10721 [V559D], sequence (P10721 whole entry V559D): as the sequence (P10721 whole entry) above, with V559D counted along it

SMILES: O=C(Nc1cccnc1)c1cc(-c2ccnc(F)c2)ccc1OCc1ccccc1
- Activity [1]: 77%
- Activity [2]: 48%
- Activity [3]: 75%
- Activity [4]: 40%
- Activity [5]: 63%
- Activity [6]: 70%
- AUClast [7]: 519.6 ng·h/mL
- inhibition [8]: Active
- Activity [9]: 76%
- Activity [10]: 72%
- Activity [11]: 107%
- Activity [12]: 80%
- Activity [13]: 71%
- Activity [14]: 58%
- inhibition [15]: Active
- Activity [16]: 74%
- Activity [17]: 51%
- Activity [18]: 39%
- Activity [19]: 74%
- Activity [20]: 30%
- Activity [21]: 63%
- Activity [22]: 13%
- Activity [23]: 38%
- Activity [24]: 53%
- Activity [25]: 101%
- Activity [26]: 74%
- Activity [27]: 75%

— ChEMBL document CHEMBL2203081 (Bioorg Med Chem Lett, 2012)
